In the library only some 2.1% were active in any assay of this set; here they are far more common.
M1 antag: antagonists of human M1 muscarinic receptor; P11229; CHO-K1 hM1, Fluo-8 calcium fluorescence, ACh EC80 antagonist; inhibition, % at 3 µM; hit rate 1.3% among 360,000; AID 588852;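 active means percent inhibition above its own plate's cutoff, namely the mean of that plate's compound wells plus 3 SD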;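 further: peak over basal fluorescence ratio during 140 s after agonist addition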
Target sequence (P11229 whole entry, looked up): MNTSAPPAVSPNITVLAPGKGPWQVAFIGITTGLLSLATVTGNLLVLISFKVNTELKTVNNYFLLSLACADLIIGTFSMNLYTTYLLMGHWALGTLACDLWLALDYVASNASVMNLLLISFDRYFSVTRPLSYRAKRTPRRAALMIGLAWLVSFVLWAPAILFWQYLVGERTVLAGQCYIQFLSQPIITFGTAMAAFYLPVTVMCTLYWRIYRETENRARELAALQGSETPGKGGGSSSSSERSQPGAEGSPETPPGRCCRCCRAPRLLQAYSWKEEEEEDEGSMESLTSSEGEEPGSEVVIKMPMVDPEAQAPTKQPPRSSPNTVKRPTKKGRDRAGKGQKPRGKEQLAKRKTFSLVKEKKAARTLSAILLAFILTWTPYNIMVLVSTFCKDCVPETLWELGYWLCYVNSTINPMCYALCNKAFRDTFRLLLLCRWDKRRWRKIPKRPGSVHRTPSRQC
M1 ag: agonists of human M1 muscarinic receptor | CHO-K1 hM1, Fluo-8 calcium fluorescence, agonist mode; 0% DMSO, 100% acetylcholine EC100 | activation, % at 3 µM | hit rate 0.33% among 360,000;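 active means activation above the run's mean compound activation plus 3 SD, cut at about 16% in these data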;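 further: peak over basal fluorescence ratio within a 140 s kinetic read after compound addition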
CHRM1 PAM: positive allosteric modulators of human M1 muscarinic receptor. hit rate 0.088% among 360,000. CHO-K1 hM1, Fluo-8 calcium fluorescence, ACh EC20; 0% = ACh EC20, 100% = maximal ACh. activation, % at 3 µM. P11229; in the data active means activation above about 19%, passing the limit was not always enough
M5 PAM: CHRM5 positive allosteric modulation | CHO-K1 hM5, Fluo-8 calcium, ACh EC20 PAM; 0% = ACh EC20, 100% = ACh EC100 | activation, % at 3 µM | hit rate 0.3% among 360,000;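 active means activation above the run cutoff, the mean activation of all test compounds plus 3 SD, cut at about 18% in these data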
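system = human M5 receptor in CHO-K1 cells | reagent = EC20 acetylcholine as agonist stimulus | compound dosing = single-point, 3 µM nominal | incubation = Fluo-8 loading 80 min at 37 °C plus 30 min room temperature | detection = Fluo-8 calcium dye fluorescence, kinetic read | benchmarks = low control EC20 acetylcholine (0%), high control EC100 acetylcholine (100%)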
CHRM5 agonist: agonists of human muscarinic M5 receptor (CHRM5). CHO-K1 hM5 cells, Fluo-8 calcium fluorescence; 0% DMSO wells, 100% maximal acetylcholine response. activation, % at 3 µM. hit rate 0.19% among 360,000. AID 624037;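 active means activation above the run's mean over test compounds plus 3 SD, cut at about 23% in these data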;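 further: signal is peak over basal fluorescence ratio across the kinetic read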
M5 antag: blocks acetylcholine activation of human M5 receptor. P08912. CHO-hM5 cells, Fluo-8 calcium fluorescence, ACh EC80. inhibition, % at 3 µM. hit rate 0.59% among 360,000. AID 624040;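 active means inhibition above a per-plate cutoff, the mean of that plate's test compounds plus 3 SD, cut at about 27% in these data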
Of the large screens only hits and unclear results are named; the others gave an inactive call.

CCOc1ncccc1C(=O)Nc1ccc2c(C)cc(=O)oc2c1	M5 PAM 21.9
CCCOC(=O)c1cccc(Nc2nc(-c3cccnc3)nc3ccccc23)c1	M1 antag 34.4
Cc1cccc(C)c1NC(=O)CS(=O)CC(=O)NCC1OCCc2ccccc21 (configuration not stated)	M5 PAM 23
CC(C1CC2CCC1C2)n1c(-c2ccco2)n[nH]c1=S (configuration not stated)	M5 antag 29
COc1ccc2c(c1)[nH]c1c(N3CCN(Cc4ccc5c(c4)OCO5)CC3)ncnc12	M5 antag 32
COc1ccc2c(c1OC)C(=O)N1c3ccccc3SC21 (configuration not stated)	none
COc1ccc(CC(=O)NC(=S)Nc2cccc(C)c2)cc1	M1 ag 26.1, CHRM5 agonist 29.6
COc1ccc(C(=O)N/N=C/c2sc3ccccc3c2O)cc1	none
CC1(C)C(=O)Nc2ccccc2N1C(=O)COC(=O)c1cc(S(C)(=O)=O)ccc1Cl	none
Cc1cc(C)c(C(=O)Nc2ccc(Br)c(C(F)(F)F)c2)c(C)c1	M1 antag 64.8
O=C(CSc1nnc(COc2cccc3cccnc23)o1)N1CCc2ccccc21	M5 antag 27.9
Nc1c(-c2ccc(Cl)cc2)cnn1-c1cccc([N+](=O)[O-])c1	M5 antag 33.2
COc1cccc(OCCSc2nc(C)c(Cc3ccccc3)c(=O)[nH]2)c1	none
Cc1cc(C)cc(N(C(=O)Cc2cccs2)C(C(=O)NC2CCCCC2)c2ccccn2)c1 (configuration not stated)	none
[O-]C(=C(C(=S)Nc1cccc2ccccc12)[n+]1cccc(CO)c1)c1ccc(Cl)s1	none
COc1cc(/C=C/C(=O)OCC(=O)N2c3ccccc3NC(=O)C2(C)C)cc(OC)c1OC	M1 antag 33
COc1ccc(NC(=O)CSc2nnc(NC(=O)c3ccc(S(=O)(=O)N4CCOCC4)cc3)s2)cc1	M5 PAM 23.0
Clc1ccccc1N1CCN(Cc2c[nH]c3ccccc23)CC1	none
O=C(N/N=C/c1ccc(O)c(O)c1)N/N=C/c1ccc(O)c(O)c1	none
CC1(c2ccc(Cl)cc2)NC(=O)N(CC(=O)Nc2ccc3c(c2)OCO3)C1=O (configuration not stated)	M1 ag 19.5
COc1ccc(-c2sc3ccccc3c2/C=C/c2ccc(N)cc2)cc1	none
COc1ccc(C(OCC(O)CNCCc2ccc(S(N)(=O)=O)cc2)c2ccc(OC)cc2)cc1 (configuration not stated)	none
O=C(NNC(=O)c1cc(-c2ccncc2)nc2ccccc12)Nc1ccc(F)cc1	none
Cc1nc2cc(NC(=O)N3CCN(c4ccccn4)CC3)ccc2o1	none
CSc1ccccc1NC(=O)CN(C)C(=O)c1cccc(S(=O)(=O)N(C)C)c1	none
CCn1nc(C)c(CN2CCC(n3nccc3NC(=O)c3ccccc3OC)CC2)c1C	none
Cn1c(CCN2CCCCC2)nc2cc(NC(=O)COc3ccccc3)ccc21	none
CS(=O)(=O)c1ccc(Cl)c(NC(=O)COC(=O)c2ccc(F)cc2Cl)c1	M5 PAM 18
CCCCCCc1ccc(OC(=O)c2ccncc2)cc1	none
O=C(NN1C(=O)C2C3c4ccccc4C(c4ccccc43)[C@@H]2C1=O)c1ccccc1 (some centres not stated)	none
COc1cccc(-c2c(C(=O)N/N=C(\C)c3ccco3)nnn2-c2nonc2N)c1	none
CCOc1ccc(NS(=O)(=O)c2ccc(NC(=O)C3CC3)cc2)cc1	none
COc1ccccc1/C=C/C(=O)Nc1ccc(N2CCOCC2)cc1	none
c1ccc2c(c1)CSc1ccccc1N2	none
O=C(COc1ccc(F)cc1F)NNC(=O)Nc1cccc([N+](=O)[O-])c1	none
Cc1ccc(C(=O)Nc2ccccc2C(=O)N2CCCCCC2)cc1	none
Nc1nc(NCCOCCO)nc(NC2CCCCC2)c1[N+](=O)[O-]	M5 antag 27.6
Cc1ncc(CN2CCCC(C(=O)Nc3ccc(-c4cccc(F)c4)cc3)C2)n1C (configuration not stated)	M1 antag 32
COC(=O)c1ccc(/C=C/c2c(-c3ccsc3)sc3ccccc23)cc1	M1 antag 40
N#CC1(NC(=O)COC(=O)C2=COCCO2)CCCCC1	M1 ag 23.7
O=C1/C(=C/c2ccc(N3CCCC3)cc2)NC(=S)N1C1CC1	M1 antag 35, M1 ag 34, CHRM5 agonist 69, M5 antag 54
O=C(NNS(=O)(=O)c1ccc2ccccc2c1)C1CCN(Cc2ccccc2)CC1	M1 antag 84.8, M5 antag 46.4
CCOC(=O)COc1cc2c3c(c(=O)oc2cc1C)CCCC3	M1 antag 48
COc1ccc(C)cc1NC(=O)CSc1nnc2ccc(-c3ccncc3)nn12	M1 antag 27.8
O=C1NCCc2c1[nH]c1c(Cl)ccc(Cl)c21	M5 PAM 21
COc1cccc(-n2c(SCC(=O)O)nnc2-c2cccnc2)c1	M1 antag 22.9
CCCCN(C)CCCNC(=O)c1cccc(N2CCCC2=O)c1	none
CCCc1cc(N2CCCC(C(=O)NCc3ccc4c(c3)OCO4)C2)n2ncnc2n1 (configuration not stated)	CHRM1 PAM 28
COc1cc(=O)n(C)c2cc(N(C)C)ccc12	CHRM1 PAM 20
Cc1cc(S(=O)(=O)Nc2ccc3c(c2)COC3=O)ccc1F	none
CC[N+](C)(CC)CCC/C(=N/O)C(O)(c1ccccc1)c1ccccc1	M1 antag 64
CCCNCCC(c1ccco1)c1ccccc1OC (configuration not stated)	M1 antag 41
CC(C)(C)c1ccc(C(=O)N2CCC(=O)N(C(COCc3ccccc3)Cc3ccccc3)CC2)cc1 (configuration not stated)	M1 antag 33.0
O=C(Cc1ccc(Cl)cc1)Nc1ccccc1C(=O)N1CCCCC1	M5 antag 27.6
COc1cc(/C=C2\SC(=Nc3ccc(Cl)c(C(=O)O)c3)NC2=O)c(Br)c(Br)c1O	M1 ag 51, CHRM5 agonist 190, M5 antag 43
Cc1cccc(OCC(=O)Nc2ccc3c(c2)nc(CCN2CCN(c4ccccn4)CC2)n3C)c1	M1 antag 87.9

Source: PubChem BioAssay
